Experimental data collected from several papers.
Lines come from different studies, so protocols differ.
Target: Ephrin type-B receptor 1 (EPHB1, Homo sapiens, UniProt P54762)
One construct used (P54762 18-984): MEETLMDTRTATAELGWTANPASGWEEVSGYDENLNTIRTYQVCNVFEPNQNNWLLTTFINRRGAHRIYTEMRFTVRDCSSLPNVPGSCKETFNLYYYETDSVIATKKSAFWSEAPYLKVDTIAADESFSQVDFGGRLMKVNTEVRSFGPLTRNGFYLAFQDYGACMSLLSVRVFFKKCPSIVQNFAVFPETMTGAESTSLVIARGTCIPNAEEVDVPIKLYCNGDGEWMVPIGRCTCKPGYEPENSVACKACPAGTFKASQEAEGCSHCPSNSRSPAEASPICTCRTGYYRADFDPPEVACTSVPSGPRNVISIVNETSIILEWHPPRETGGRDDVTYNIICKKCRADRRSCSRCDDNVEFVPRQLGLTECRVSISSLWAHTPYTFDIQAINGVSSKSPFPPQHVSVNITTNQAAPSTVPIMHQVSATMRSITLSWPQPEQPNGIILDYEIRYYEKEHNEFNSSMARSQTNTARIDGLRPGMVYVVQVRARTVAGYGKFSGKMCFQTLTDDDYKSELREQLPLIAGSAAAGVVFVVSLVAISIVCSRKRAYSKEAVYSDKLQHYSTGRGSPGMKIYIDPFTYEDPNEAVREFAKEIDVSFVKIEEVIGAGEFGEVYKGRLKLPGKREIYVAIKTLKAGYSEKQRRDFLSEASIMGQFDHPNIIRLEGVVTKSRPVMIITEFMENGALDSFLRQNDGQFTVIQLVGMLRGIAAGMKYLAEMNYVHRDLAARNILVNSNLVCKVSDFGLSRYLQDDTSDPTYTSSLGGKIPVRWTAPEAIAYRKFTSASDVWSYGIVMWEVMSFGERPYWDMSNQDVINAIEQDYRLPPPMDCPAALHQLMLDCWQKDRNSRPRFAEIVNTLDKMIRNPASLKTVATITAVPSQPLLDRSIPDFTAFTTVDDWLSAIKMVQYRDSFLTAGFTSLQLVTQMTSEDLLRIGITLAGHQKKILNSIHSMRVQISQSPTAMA

CNC(=O)c1cc(Oc2ccc(NC(=O)Nc3ccc(Cl)c(C(F)(F)F)c3)cc2)ccn1 — remaining signal (cell-free assay; 0.5 µM): 102%
O=C(O)[C@H]1[C@H](Cn2nnc3ccccc3c2=O)CC[C@@H]1C(=O)c1ccc(OCCC2CCOCC2)cc1 — remaining binding (cell-free assay, competition with immobilised ligand; 1 µM): 100%
CNC(=O)c1cc2c(Oc3ccc(NC(=O)C4(C(=O)Nc5ccc(F)cc5)CC4)cc3)ccnc2cc1OC — inhibition (enzyme activity, inhibitor, radiometric; 1 µM): 99%
COc1cc(-c2cc(-c3ccc(N4CCNCC4)cc3)cnc2C)cc(OC)c1OC — inhibition (enzyme activity, inhibitor; 0.1 µM): 5%
COc1cc(Nc2cnc(C#N)c(O[C@H](C)CN(C)C)n2)ncc1-c1cnn(C)c1 — remaining activity (enzyme activity, inhibitor, radiometric; 10 µM): 71%
CCC(=N\O)/C(C)=C/c1ccc(F)cc1 — remaining binding (cell-free assay, competition with immobilised ligand; 1 µM): 100%
COc1cc2ncnc(Nc3ccc(Oc4ccccc4)cc3C)c2cc1OC — inhibition (enzyme activity, inhibitor; 1 µM): 6%
C#Cc1cccc(Nc2ncnc3cc(OCCOC)c(OCCOC)cc23)c1 — remaining signal (cell-free assay; 0.5 µM): 100%
Cc1sc(C(=O)NC2COC2)cc1-n1cc(NC(=O)Nc2c(F)cccc2Cl)cn1 — remaining activity (enzyme activity, inhibitor; 10 µM): 100%
COc1cc(Nc2c(C#N)cnc3cc(OCCCN4CCN(C)CC4)c(OC)cc23)c(Cl)cc1Cl — remaining signal (cell-free assay; 0.5 µM): 11.8%
O=C(N1CCS(=O)(=O)CC1)N1C[C@H](c2ccc(OC(F)(F)F)cc2)C[C@H](c2nc(C3CC3)no2)C1 — remaining binding (cell-free assay, competition with immobilised ligand; 1 µM): 100%
O=C(Nc1cnn(-c2csc(C(=O)NC3COC3)c2)c1)Nc1c(F)cccc1Cl — remaining activity (enzyme activity, inhibitor; 5 µM): 96.1%
Cc1nccc(COC(=O)N2C[C@@H]3[C@@H](CNC(=O)c4ccc5[nH]nnc5c4)[C@@H]3C2)n1 — remaining binding (cell-free assay, competition with immobilised ligand; 1 µM): 95%
CC/C(=N\NC(=O)NCc1cccc(O)c1)c1ccc(O)c(C)c1O — inhibition (enzyme activity, inhibitor; 0.1 µM): -1%
Cc1ccc(NC(=O)c2ccc(C)c(C(F)(F)F)c2)cc1C#Cc1nn(C2CCC(O)CC2)c2ncnc(N)c12 (centres unmarked) — remaining signal (cell-free assay; 10 µM): -1%
Cc1ccc(C(=O)Nc2ccc(CN3CCN(C)CC3)c(C(F)(F)F)c2)cc1C#Cc1cnc2cccnn12 — remaining signal (cell-free assay; 23.5 nM): 29%
CC(C)(C)c1nc2c(s1)c1nc(N)ncc1c1ccc(NS(=O)(=O)c3c(F)cccc3F)c(F)c12 — remaining activity (enzyme activity, inhibitor, radiometric; 1 µM): 76%
CCCOc1ccc(OC)c(F)c1C(=O)c1ccc(C(=O)N[C@@H]2CNC[C@H]2NC(=O)c2ccc3[nH]ncc3c2)cc1 — remaining activity (enzyme activity, inhibitor; 10 µM): 42%
Clc1ccc(Nc2nnc(Cc3ccncc3)c3ccccc23)cc1 — remaining signal (cell-free assay; 0.5 µM): 107%
Nc1ncnc2occ(-c3ccc(NC(=O)Nc4cc(C(F)(F)F)ccc4F)cc3)c12 — remaining signal (cell-free assay; 20 µM): 0%
CC(=O)c1c(NS(C)(=O)=O)c2cc(-c3ccc(Cl)cc3)c(-c3ccc(Cl)cc3Cl)nc2n(C)c1=O — remaining binding (cell-free assay, competition with immobilised ligand; 1 µM): 100%
Cn1c(=O)n(-c2ccc(C(C)(C)C#N)cc2)c2c3cc(-c4cnc5ccccc5c4)ccc3ncc21 — remaining activity (enzyme activity, inhibitor; 10 µM): 133%
CO[C@@H](C)c1c(Nc2ccc([C@@H](N(C)C(=O)C3CCS(=O)(=O)CC3)C(F)(F)F)cc2)cnc2cc(Cl)nn12 — remaining binding (cell-free assay, competition with immobilised ligand; 1 µM): 92%
CCCS(=O)(=O)Nc1ccc(F)c(C(=O)c2c[nH]c3ncc(-c4ccc(Cl)cc4)cc23)c1F — inhibition (enzyme activity, inhibitor; 1 µM): < 10%
Cc1noc([C@H]2C[C@@H](c3ccc(C(F)(F)F)cc3)CN(C(=O)N3CCS(=O)(=O)C3)C2)n1 — remaining binding (cell-free assay, competition with immobilised ligand; 1 µM): 100%
CCN(CC)CCNC(=O)c1c(C)[nH]c(/C=C2\C(=O)Nc3ccc(F)cc32)c1C — inhibition (enzyme activity, inhibitor; 10 µM): 91%
Cc1cnc(NC2CCOCC2)nc1-n1cnc(C(=O)NC(CN)c2cc(F)cc(Cl)c2)c1 (centres unmarked) — remaining activity (enzyme activity, inhibitor, radiometric; 1 µM): 125%
C[C@@H]1CN(c2cc(-c3n[nH]c4ccc(OC5(C)CC5)cc34)ncn2)C[C@H](C)O1 — remaining binding (cell-free assay, competition with immobilised ligand; 0.1 µM): 83%
Cc1ccc(Nc2nccc(N(C)c3ccc4c(C)n(C)nc4c3)n2)cc1S(N)(=O)=O — inhibition (enzyme activity, inhibitor; 0.3 µM): 8%
